Legend:
Human coronavirus OC43 [1] = assay: Antiviral activity against Human coronavirus OC43 infected in new born C57BL/6 mouse assessed as survival rate at 5 mg/kg, sc transfered via maternal milk after administration to pregnant mouse; format: functional; conditions: Betacoronavirus 1, sc, route subcutaneous
How it was run: (§1)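 Pregnant C57BL/6 dams were given chloroquine subcutaneously (200 μl; 1, 5 or 15 mg/kg) prepartum or postpartum; controls were untreated. Five-day-old pups were inoculated intracerebrally with 1 × 10³ HCoV-OC43 copies in 10 μl. Mortality was monitored daily, and survivors were followed for 60 days. Survival is surviving pups over total pups; curves were compared by log-rank test.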

Human coronavirus OC43 [2] = assay: Antiviral activity against Human coronavirus OC43 infected in pregnant C57BL/6 mouse assessed as survival rate at 5 mg/kg, sc administered postpartum; format: functional; conditions: Betacoronavirus 1, sc, route subcutaneous; how it was run: as §1
Human coronavirus OC43 [3] = assay: Antiviral activity against Human coronavirus OC43 infected in human HRT18 cells assessed as decrease in viral load at 10 uM treated at the time of infection measured after 28 hrs by qRT-PCR analysis relative to control; format: functional
How it was run: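 Subconfluent HRT-18 monolayers were infected with 4 × 10⁷ HCoV-OC43 genome equivalents/ml, adsorbed 30 min, and washed five times with MEM. Chloroquine (10 μM) was added at infection or at later time points. Supernatant viral RNA was quantified by qRT-PCR at 28 h postinfection. Two independent experiments in duplicate; mean ± SEM.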

Human coronavirus OC43 [4] = assay: Antiviral activity against Human coronavirus OC43 infected in human HRT18 cells after 4 days by qRT-PCR analysis; format: functional, cell-based; conditions: Betacoronavirus 1, HRT-18, 96 h
How it was run: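 HRT-18 cells were seeded and grown 4 days, then infected with 1 × 10⁶ HCoV-OC43 copies/ml in MEM with 2% FCS, with chloroquine at 0.032–500 μM. After 4 days at 37°C in 5% CO₂, viral RNA in the supernatant was quantified by qRT-PCR against a cRNA standard curve. EC50 is the concentration halving the viral RNA increase relative to untreated infected cells.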

Human coronavirus OC43 [5] = assay: Antiviral activity against Human coronavirus OC43 infected in new born C57BL/6 mouse assessed as survival rate at 15 mg/kg, sc transfered via maternal milk after administration to pregnant mouse; format: functional; conditions: Betacoronavirus 1, sc, route subcutaneous
[6] = Cytotoxicity against human HRT18 cells after 4 days by MTS assay; format: cell-based, HRT-18
How it was run: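 HRT-18 cells grown in MEM with 10% fetal calf serum, 1% L-glutamine and 1.4% sodium bicarbonate were exposed to a range of compound concentrations for 4 days at 37°C, 5% CO₂. Viable cells were quantified by MTS reduction to formazan, read at 492 nm. CC50 is the concentration reducing viability by 50%.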

Human coronavirus OC43 [7] = assay: Antiviral activity against Human coronavirus OC43 infected in new born C57BL/6 mouse assessed as survival rate at 1 mg/kg, sc transfered via placenta after administration to pregnant mouse; format: functional; conditions: Betacoronavirus 1, sc, route subcutaneous; how it was run: as §1
Human coronavirus OC43 [8] = assay: Antiviral activity against Human coronavirus OC43 infected in pregnant C57BL/6 mouse assessed as survival rate at 15 mg/kg, sc administered prepartum; format: functional; conditions: Betacoronavirus 1, sc, route subcutaneous; how it was run: as §1
Human coronavirus OC43 [9] = assay: Antiviral activity against Human coronavirus OC43 infected in pregnant C57BL/6 mouse assessed as survival rate at 1 mg/kg, sc administered postpartum; format: functional; conditions: Betacoronavirus 1, sc, route subcutaneous; how it was run: as §1
Human coronavirus OC43 [10] = assay: Antiviral activity against Human coronavirus OC43 infected in new born C57BL/6 mouse assessed as survival rate at 5 mg/kg, sc transfered via placenta after administration to pregnant mouse; format: functional; conditions: Betacoronavirus 1, sc, route subcutaneous; how it was run: as §1
Human coronavirus OC43 [11] = assay: Antiviral activity against Human coronavirus OC43 infected in new born C57BL/6 mouse assessed as survival rate at 1 mg/kg, sc transfered via maternal milk after administration to pregnant mouse; format: functional; conditions: Betacoronavirus 1, sc, route subcutaneous; how it was run: as §1
[12] = Selectivity index, ratio of CC50 for human HRT18 cells to EC50 for Human coronavirus OC43 infected in human HRT18 cells; format: toxicity, cell-based; conditions: read-out: Ratio CC50/EC50
How it was run: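 Index = CC50/EC50. For the EC50, HRT-18 cells were seeded at 6 × 10⁴ per well and grown 4 days. They were then infected with 1 × 10⁶ OC43 copies/ml in 2% serum MEM with 0.032–500 μM compound for 4 days at 37°C. Supernatant RNA was measured by qRT-PCR against a cRNA standard curve. The CC50 came from the MTS viability assay at 4 days.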

Human coronavirus OC43 [13] = assay: Antiviral activity against Human coronavirus OC43 infected in pregnant C57BL/6 mouse assessed as survival rate at 1 mg/kg, sc administered prepartum; format: functional; conditions: Betacoronavirus 1, sc, route subcutaneous; how it was run: as §1
Human coronavirus OC43 [14] = assay: Antiviral activity against Human coronavirus OC43 infected in new born C57BL/6 mouse assessed as survival rate at 15 mg/kg, sc transfered via placenta after administration to pregnant mouse; format: functional; conditions: Betacoronavirus 1, sc, route subcutaneous
Human coronavirus OC43 [15] = assay: Antiviral activity against Human coronavirus OC43 infected in pregnant C57BL/6 mouse assessed as survival rate at 15 mg/kg, sc administered postpartum; format: functional; conditions: Betacoronavirus 1, sc, route subcutaneous; how it was run: as §1
Human coronavirus OC43 [16] = assay: Antiviral activity against Human coronavirus OC43 infected in pregnant C57BL/6 mouse assessed as survival rate at 5 mg/kg, sc administered prepartum; format: functional; conditions: Betacoronavirus 1, sc, route subcutaneous; how it was run: as §1

## CCN(CC)CCCC(C)Nc1ccnc2cc(Cl)ccc12.O=P(O)(O)O.O=P(O)(O)O (stereo unspecified) [CHLOROQUINE PHOSPHATE]
Human coronavirus OC43 [1]
  survival at 5 mg/kg: 83.3%
Human coronavirus OC43 [2]
  survival at 5 mg/kg: 83.3%
Human coronavirus OC43 [3]
  fold change (FC): 100
Human coronavirus OC43 [4]
  EC50: 0.306 µM
Human coronavirus OC43 [5]
  survival at 15 mg/kg: 97.4%
[6]
  CC50 at 96 h: 419 µM
Human coronavirus OC43 [7]
  survival at 1 mg/kg: 33.3%
Human coronavirus OC43 [8]
  survival at 15 mg/kg: 100%
Human coronavirus OC43 [9]
  survival at 1 mg/kg: 0%
Human coronavirus OC43 [10]
  survival at 5 mg/kg: 92.9%
Human coronavirus OC43 [11]
  survival at 1 mg/kg: 0%
[12]
  selectivity ratio: 1370
Human coronavirus OC43 [13]
  survival at 1 mg/kg: 33.3%
Human coronavirus OC43 [14]
  survival at 15 mg/kg: 100%
Human coronavirus OC43 [15]
  survival at 15 mg/kg: 97.4%
Human coronavirus OC43 [16]
  survival at 5 mg/kg: 92.9%
